# Test results taken from ChEMBL document CHEMBL1287651, “Synthesis and in vitro antibacterial activity of fluoroquinolone derivatives containing 3-(N'-alkoxycarbamimidoyl)-4-(alkoxyimino) pyrrolidines” (2010).
# What was measured:
# Type in all cases: functional
# Enterococcus faecalis [1] = assay: Antibacterial activity against Enterococcus faecalis 08-12 after 18 to 24 hrs by twofold serial dilution method
# How it was run: (§1)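 MIC determined by the standard twofold serial dilution method on agar media, screening against Gram-positive and Gram-negative strains. Levofloxacin and gemifloxacin were run alongside as reference drugs.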
# Staphylococcus aureus [2] = assay: Antibacterial activity against Staphylococcus aureus ATCC […] after 18 to 24 hrs by twofold serial dilution method; how it was run: as §1
# Enterococcus faecium [3] = assay: Antibacterial activity against Enterococcus faecium 08-2 after 18 to 24 hrs by twofold serial dilution method; how it was run: as §1
# [4] = test system: Staphylococcus epidermidis; assay: Antibacterial activity against methicillin-resistant Staphylococcus epidermidis 09-4 after 18 to 24 hrs by twofold serial dilution method
# How it was run: (§2)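 Standard twofold serial agar dilution method on agar media for MIC determination. Screened against representative Gram-positive and Gram-negative strains. Levofloxacin and GMFX served as control drugs.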
# [5] = test system: Staphylococcus epidermidis; assay: Antibacterial activity against methicillin-resistant Staphylococcus epidermidis 09-2 after 18 to 24 hrs by twofold serial dilution method; how it was run: as §2
# Pseudomonas aeruginosa [6] = assay: Antibacterial activity against Pseudomonas aeruginosa 09-34 after 18 to 24 hrs by twofold serial dilution method; how it was run: as §1
# Enterococcus faecium [7] = assay: Antibacterial activity against Enterococcus faecium 08-7 after 18 to 24 hrs by twofold serial dilution method; how it was run: as §1
# [8] = test system: Staphylococcus epidermidis; assay: Antibacterial activity against methicillin-sensitive Staphylococcus epidermidis 09-6 after 18 to 24 hrs by twofold serial dilution method; how it was run: as §2
# Escherichia coli [9] = assay: Antibacterial activity against Escherichia coli 08-21 after 18 to 24 hrs by twofold serial dilution method; how it was run: as §1
# Streptococcus pneumoniae [10] = assay: Antibacterial activity against Streptococcus pneumoniae 08-2 after 18 to 24 hrs by twofold serial dilution method; how it was run: as §1
# [11] = test system: Staphylococcus epidermidis; assay: Antibacterial activity against methicillin-resistant Staphylococcus epidermidis 09-3 after 18 to 24 hrs by twofold serial dilution method; how it was run: as §2
# Escherichia coli [12] = assay: Antibacterial activity against Escherichia coli ATCC 25922 after 18 to 24 hrs by twofold serial dilution method; how it was run: as §1
# Escherichia coli [13] = assay: Antibacterial activity against Escherichia coli 08-22 after 18 to 24 hrs by twofold serial dilution method; how it was run: as §1
# Klebsiella pneumoniae [14] = assay: Antibacterial activity against Klebsiella pneumoniae 09-23 after 18 to 24 hrs by twofold serial dilution method; how it was run: as §1
# Streptococcus pneumoniae [15] = assay: Antibacterial activity against Streptococcus pneumoniae 08-4 after 18 to 24 hrs by twofold serial dilution method; how it was run: as §1
# Pseudomonas aeruginosa [16] = assay: Antibacterial activity against Pseudomonas aeruginosa 09-35 after 18 to 24 hrs by twofold serial dilution method; how it was run: as §1
# [17] = test system: Staphylococcus epidermidis; assay: Antibacterial activity against methicillin-sensitive Staphylococcus epidermidis 09-3 after 18 to 24 hrs by twofold serial dilution method; how it was run: as §2
# Enterococcus faecalis [18] = assay: Antibacterial activity against Enterococcus faecalis 08-10 after 18 to 24 hrs by twofold serial dilution method; how it was run: as §1
# Pseudomonas aeruginosa [19] = assay: Antibacterial activity against Pseudomonas aeruginosa ATCC 27853 after 18 to 24 hrs by twofold serial dilution method; how it was run: as §1
# Pseudomonas aeruginosa [20] = assay: Antibacterial activity against Pseudomonas aeruginosa 09-32 after 18 to 24 hrs by twofold serial dilution method; how it was run: as §1
# Klebsiella pneumoniae [21] = assay: Antibacterial activity against Klebsiella pneumoniae 09-21 after 18 to 24 hrs by twofold serial dilution method; how it was run: as §1
# Klebsiella pneumoniae [22] = assay: Antibacterial activity against Klebsiella pneumoniae 09-22 after 18 to 24 hrs by twofold serial dilution method; how it was run: as §1
# Pseudomonas aeruginosa [23] = assay: Antibacterial activity against Pseudomonas aeruginosa 09-33 after 18 to 24 hrs by twofold serial dilution method; how it was run: as §1
# Staphylococcus aureus [24] = assay: Antibacterial activity against methicillin-sensitive Staphylococcus aureus 08-2 after 18 to 24 hrs by twofold serial dilution method; how it was run: as §2
# Staphylococcus aureus [25] = assay: Antibacterial activity against methicillin-resistant Staphylococcus aureus 08-1 after 18 to 24 hrs by twofold serial dilution method; how it was run: as §2
Compound,MIC (Enterococcus faecalis [1]) [µg/mL],MIC (Staphylococcus aureus [2]) [µg/mL],MIC (Enterococcus faecium [3]) [µg/mL],MIC [4] [µg/mL],MIC [5] [µg/mL],MIC (Pseudomonas aeruginosa [6]) [µg/mL],MIC (Enterococcus faecium [7]) [µg/mL],MIC [8] [µg/mL],MIC (Escherichia coli [9]) [µg/mL],MIC (Streptococcus pneumoniae [10]) [µg/mL],MIC [11] [µg/mL],MIC (Escherichia coli [12]) [µg/mL],MIC (Escherichia coli [13]) [µg/mL],MIC (Klebsiella pneumoniae [14]) [µg/mL],MIC (Streptococcus pneumoniae [15]) [µg/mL],MIC (Pseudomonas aeruginosa [16]) [µg/mL],MIC [17] [µg/mL],MIC (Enterococcus faecalis [18]) [µg/mL],MIC (Pseudomonas aeruginosa [19]) [µg/mL],MIC (Pseudomonas aeruginosa [20]) [µg/mL],also measured
CCO/N=C1\CN(c2c(F)cc3c(=O)c(C(=O)O)cn4c3c2OC[C@@H]4C)CC1/C(N)=N\OC (stereo not given in full),> 128,0.25,> 128,0.25,0.25,> 128,> 128,0.5,> 128,> 128,0.125,128,> 128,> 128,0.25,> 128,0.25,0.5,> 128,> 128,MIC (Klebsiella pneumoniae [21]): > 128 µg/mL; MIC (Klebsiella pneumoniae [22]): 1 µg/mL; MIC (Pseudomonas aeruginosa [23]): > 128 µg/mL; MIC (Staphylococcus aureus [24]): 0.25 µg/mL; MIC (Staphylococcus aureus [25]): 0.25 µg/mL
CCO/N=C1\CN(c2c(F)cc3c(=O)c(C(=O)O)cn4c3c2OC[C@@H]4C)CC1/C(N)=N\OCC (stereo not given in full),> 128,1,> 128,> 128,> 128,> 128,> 128,8,> 128,64,> 128,128,> 128,> 128,> 128,64,8,> 128,64,64,MIC (Klebsiella pneumoniae [21]): > 128 µg/mL; MIC (Klebsiella pneumoniae [22]): > 128 µg/mL; MIC (Pseudomonas aeruginosa [23]): > 128 µg/mL; MIC (Staphylococcus aureus [24]): 64 µg/mL; MIC (Staphylococcus aureus [25]): 64 µg/mL
CCn1cc(C(=O)O)c(=O)c2cc(F)c(N3C/C(=N\OC)C(/C(N)=N\O)C3)c(F)c21 (stereo not given),> 128,0.25,> 128,1,1,1,> 128,0.25,> 128,1,0.25,128,> 128,> 128,> 128,> 128,0.25,> 128,1,1,MIC (Klebsiella pneumoniae [21]): > 128 µg/mL; MIC (Klebsiella pneumoniae [22]): 1 µg/mL; MIC (Pseudomonas aeruginosa [23]): 1 µg/mL; MIC (Staphylococcus aureus [24]): 0.25 µg/mL; MIC (Staphylococcus aureus [25]): 0.25 µg/mL
CCO/N=C1\CN(c2c(F)cc3c(=O)c(C(=O)O)cn(CC)c3c2F)CC1/C(N)=N\O (stereo not given),> 128,1,> 128,1,1,> 128,> 128,0.125,> 128,16,0.25,> 128,16,> 128,> 128,> 128,0.125,> 128,> 128,> 128,MIC (Klebsiella pneumoniae [21]): > 128 µg/mL; MIC (Klebsiella pneumoniae [22]): > 128 µg/mL; MIC (Pseudomonas aeruginosa [23]): > 128 µg/mL; MIC (Staphylococcus aureus [24]): 1 µg/mL; MIC (Staphylococcus aureus [25]): 1 µg/mL
CCn1cc(C(=O)O)c(=O)c2cc(F)c(N3C/C(=N\OC)C(/C(N)=N\OC)C3)c(F)c21 (stereo not given),> 128,0.25,> 128,0.25,2,> 128,> 128,0.5,> 128,1,0.25,128,> 128,> 128,1,> 128,0.25,> 128,128,> 128,MIC (Klebsiella pneumoniae [21]): > 128 µg/mL; MIC (Klebsiella pneumoniae [22]): 1 µg/mL; MIC (Pseudomonas aeruginosa [23]): > 128 µg/mL; MIC (Staphylococcus aureus [24]): 0.25 µg/mL; MIC (Staphylococcus aureus [25]): 0.25 µg/mL
CCO/N=C(/N)C1CN(c2c(F)cc3c(=O)c(C(=O)O)cn(CC)c3c2F)C/C1=N\OC (stereo not given),> 128,0.125,> 128,0.125,0.5,> 128,> 128,0.25,> 128,16,0.125,> 128,> 128,> 128,0.5,> 128,0.25,> 128,> 128,> 128,MIC (Klebsiella pneumoniae [21]): > 128 µg/mL; MIC (Klebsiella pneumoniae [22]): 1 µg/mL; MIC (Pseudomonas aeruginosa [23]): > 128 µg/mL; MIC (Staphylococcus aureus [24]): 0.25 µg/mL; MIC (Staphylococcus aureus [25]): 0.25 µg/mL
